Experimental data published in publication PMC4780262 (Bioorganic & medicinal chemistry, 2013).
pIC50: −log10 of the molar value.

Columns and labels:
haspin catalytic domain = target: T1, haspin catalytic domain (Homo sapiens, UniProt Q8TF76); experiment: Differential scanning fluorimetry on haspin catalytic domain; format: binding; conditions: 10 μM compound
T1 sequence (Q8TF76 484-798 limits assumed): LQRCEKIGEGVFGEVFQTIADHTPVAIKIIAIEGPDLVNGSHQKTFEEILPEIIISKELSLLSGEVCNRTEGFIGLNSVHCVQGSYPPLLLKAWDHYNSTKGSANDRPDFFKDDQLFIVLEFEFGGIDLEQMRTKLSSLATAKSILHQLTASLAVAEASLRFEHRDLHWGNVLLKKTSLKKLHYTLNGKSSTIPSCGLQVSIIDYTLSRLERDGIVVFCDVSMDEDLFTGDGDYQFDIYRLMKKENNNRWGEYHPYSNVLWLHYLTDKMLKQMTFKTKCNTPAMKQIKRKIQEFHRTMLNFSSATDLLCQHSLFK

PRMT5-MEP50 = PRMT5-MEP50 (Homo sapiens, UniProt O14744); experiment: HMT selectivity assay; format: biochemical
PRMT5-MEP50, sequence (O14744 whole entry): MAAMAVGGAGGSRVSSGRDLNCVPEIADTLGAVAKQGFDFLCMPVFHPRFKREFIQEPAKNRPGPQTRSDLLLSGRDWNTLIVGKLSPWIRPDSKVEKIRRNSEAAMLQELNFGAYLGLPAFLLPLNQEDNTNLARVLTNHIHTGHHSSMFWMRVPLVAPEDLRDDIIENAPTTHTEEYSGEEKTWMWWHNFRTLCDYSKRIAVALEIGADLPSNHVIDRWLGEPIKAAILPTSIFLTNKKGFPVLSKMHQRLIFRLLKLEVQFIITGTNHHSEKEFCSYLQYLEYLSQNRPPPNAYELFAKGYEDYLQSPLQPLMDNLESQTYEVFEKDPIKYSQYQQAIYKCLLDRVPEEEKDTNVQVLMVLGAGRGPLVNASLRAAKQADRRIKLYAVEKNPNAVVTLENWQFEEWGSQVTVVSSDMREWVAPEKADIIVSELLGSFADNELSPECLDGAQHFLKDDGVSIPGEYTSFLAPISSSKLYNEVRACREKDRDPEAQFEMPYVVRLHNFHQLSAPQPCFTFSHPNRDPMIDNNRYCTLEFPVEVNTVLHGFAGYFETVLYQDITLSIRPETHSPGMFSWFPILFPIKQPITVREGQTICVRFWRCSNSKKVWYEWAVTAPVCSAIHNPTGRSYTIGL
PRMT5-MEP50, sequence (Q9BQA1 whole entry partner): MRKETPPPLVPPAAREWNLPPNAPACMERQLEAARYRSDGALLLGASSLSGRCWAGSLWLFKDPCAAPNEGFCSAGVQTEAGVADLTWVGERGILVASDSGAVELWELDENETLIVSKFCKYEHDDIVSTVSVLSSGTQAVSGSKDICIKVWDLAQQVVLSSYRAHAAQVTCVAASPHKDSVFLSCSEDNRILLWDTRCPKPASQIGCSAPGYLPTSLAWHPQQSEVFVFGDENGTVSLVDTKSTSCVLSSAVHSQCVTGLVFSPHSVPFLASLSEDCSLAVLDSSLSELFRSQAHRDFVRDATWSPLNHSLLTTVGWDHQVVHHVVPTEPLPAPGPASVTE

EZH2 (PRC2 complex) = EZH2 (PRC2 complex) (Homo sapiens, UniProt Q15910); experiment: HMT selectivity assay; format: biochemical
EZH2 (PRC2 complex), sequence (Q15910 whole entry, species assumed): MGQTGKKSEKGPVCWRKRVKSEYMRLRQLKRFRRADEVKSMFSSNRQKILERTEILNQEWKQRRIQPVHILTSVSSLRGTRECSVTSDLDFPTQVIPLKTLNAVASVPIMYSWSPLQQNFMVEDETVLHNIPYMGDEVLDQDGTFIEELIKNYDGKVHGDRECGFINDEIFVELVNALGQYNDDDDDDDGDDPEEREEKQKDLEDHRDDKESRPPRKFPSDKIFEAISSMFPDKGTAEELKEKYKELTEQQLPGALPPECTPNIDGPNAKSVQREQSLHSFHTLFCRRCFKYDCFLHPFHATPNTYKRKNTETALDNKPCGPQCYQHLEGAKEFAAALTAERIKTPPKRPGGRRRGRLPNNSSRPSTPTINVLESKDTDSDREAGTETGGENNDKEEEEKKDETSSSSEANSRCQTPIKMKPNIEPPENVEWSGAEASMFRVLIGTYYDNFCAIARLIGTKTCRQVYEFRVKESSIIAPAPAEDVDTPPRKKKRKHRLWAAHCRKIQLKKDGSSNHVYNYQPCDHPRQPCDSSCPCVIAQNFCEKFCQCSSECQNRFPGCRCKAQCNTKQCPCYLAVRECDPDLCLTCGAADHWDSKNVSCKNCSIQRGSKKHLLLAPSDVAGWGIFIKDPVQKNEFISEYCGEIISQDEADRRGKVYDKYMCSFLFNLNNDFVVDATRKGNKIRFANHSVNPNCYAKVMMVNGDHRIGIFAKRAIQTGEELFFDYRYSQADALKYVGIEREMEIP
EZH2 (PRC2 complex), sequence (O75530 whole entry partner, species assumed): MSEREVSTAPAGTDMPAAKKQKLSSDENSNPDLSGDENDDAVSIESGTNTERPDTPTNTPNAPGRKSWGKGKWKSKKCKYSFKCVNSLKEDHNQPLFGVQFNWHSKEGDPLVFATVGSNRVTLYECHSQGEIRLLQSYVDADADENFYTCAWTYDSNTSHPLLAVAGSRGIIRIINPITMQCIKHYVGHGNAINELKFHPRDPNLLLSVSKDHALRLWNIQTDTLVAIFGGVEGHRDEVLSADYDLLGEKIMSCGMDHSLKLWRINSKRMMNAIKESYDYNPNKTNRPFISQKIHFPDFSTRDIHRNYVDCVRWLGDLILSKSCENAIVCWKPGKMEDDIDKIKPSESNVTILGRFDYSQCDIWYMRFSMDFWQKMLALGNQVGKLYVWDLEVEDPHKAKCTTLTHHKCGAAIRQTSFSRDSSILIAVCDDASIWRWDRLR
EZH2 (PRC2 complex), sequence (Q15022 whole entry partner, species assumed): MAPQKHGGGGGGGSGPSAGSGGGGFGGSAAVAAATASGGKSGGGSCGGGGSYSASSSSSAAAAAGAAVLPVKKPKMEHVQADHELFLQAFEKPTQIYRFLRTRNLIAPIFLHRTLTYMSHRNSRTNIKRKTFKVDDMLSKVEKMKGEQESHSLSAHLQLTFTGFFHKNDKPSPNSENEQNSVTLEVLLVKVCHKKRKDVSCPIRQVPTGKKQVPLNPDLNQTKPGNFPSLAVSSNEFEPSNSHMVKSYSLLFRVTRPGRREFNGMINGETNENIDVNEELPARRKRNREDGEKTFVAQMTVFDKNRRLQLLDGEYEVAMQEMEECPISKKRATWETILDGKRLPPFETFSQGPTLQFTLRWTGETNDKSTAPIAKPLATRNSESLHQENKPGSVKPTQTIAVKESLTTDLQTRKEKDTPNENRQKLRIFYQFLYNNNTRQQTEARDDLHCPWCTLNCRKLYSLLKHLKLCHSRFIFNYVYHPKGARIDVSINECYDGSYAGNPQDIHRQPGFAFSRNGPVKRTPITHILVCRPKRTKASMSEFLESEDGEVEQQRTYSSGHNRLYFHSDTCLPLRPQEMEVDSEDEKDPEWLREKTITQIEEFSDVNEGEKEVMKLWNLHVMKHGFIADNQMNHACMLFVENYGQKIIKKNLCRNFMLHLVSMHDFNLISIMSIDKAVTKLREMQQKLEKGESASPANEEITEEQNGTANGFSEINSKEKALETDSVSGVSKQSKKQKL
Procedure, shortened: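 Triplicate, 1 h at room temperature. Guanidine HCl quench, then Flashplate CPM. 100% = no compound; 0% = no enzyme. IC50 over 100 nM–100 μM; Ki = IC50/2.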

SUV39H2 = SUV39H2 (Homo sapiens, UniProt Q9H5I1); experiment: HMT selectivity assay; format: biochemical
SUV39H2, sequence (Q9H5I1 whole entry, species assumed): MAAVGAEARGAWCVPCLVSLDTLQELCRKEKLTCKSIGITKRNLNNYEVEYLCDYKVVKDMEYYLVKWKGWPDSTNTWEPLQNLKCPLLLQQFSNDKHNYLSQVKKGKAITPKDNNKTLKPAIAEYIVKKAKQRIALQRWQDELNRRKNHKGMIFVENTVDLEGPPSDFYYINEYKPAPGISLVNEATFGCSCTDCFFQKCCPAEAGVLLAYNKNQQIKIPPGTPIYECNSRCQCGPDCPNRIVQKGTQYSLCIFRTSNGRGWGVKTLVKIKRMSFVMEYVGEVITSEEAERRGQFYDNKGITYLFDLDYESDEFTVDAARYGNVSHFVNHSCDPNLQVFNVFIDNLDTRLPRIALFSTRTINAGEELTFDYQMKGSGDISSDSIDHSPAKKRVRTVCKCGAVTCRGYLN
Procedure, shortened: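 Triplicate reactions, 1 h at room temperature. Quenched with 7.5 M guanidine HCl; read as Flashplate CPM. Normalised to no-compound and no-enzyme wells. IC50 from 100 nM–100 μM; Ki = IC50/2.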

MLL1 complex = MLL1 complex (Homo sapiens, UniProt Q03164); experiment: HMT selectivity assay; format: biochemical
MLL1 complex, sequence (Q9UBL3 whole entry): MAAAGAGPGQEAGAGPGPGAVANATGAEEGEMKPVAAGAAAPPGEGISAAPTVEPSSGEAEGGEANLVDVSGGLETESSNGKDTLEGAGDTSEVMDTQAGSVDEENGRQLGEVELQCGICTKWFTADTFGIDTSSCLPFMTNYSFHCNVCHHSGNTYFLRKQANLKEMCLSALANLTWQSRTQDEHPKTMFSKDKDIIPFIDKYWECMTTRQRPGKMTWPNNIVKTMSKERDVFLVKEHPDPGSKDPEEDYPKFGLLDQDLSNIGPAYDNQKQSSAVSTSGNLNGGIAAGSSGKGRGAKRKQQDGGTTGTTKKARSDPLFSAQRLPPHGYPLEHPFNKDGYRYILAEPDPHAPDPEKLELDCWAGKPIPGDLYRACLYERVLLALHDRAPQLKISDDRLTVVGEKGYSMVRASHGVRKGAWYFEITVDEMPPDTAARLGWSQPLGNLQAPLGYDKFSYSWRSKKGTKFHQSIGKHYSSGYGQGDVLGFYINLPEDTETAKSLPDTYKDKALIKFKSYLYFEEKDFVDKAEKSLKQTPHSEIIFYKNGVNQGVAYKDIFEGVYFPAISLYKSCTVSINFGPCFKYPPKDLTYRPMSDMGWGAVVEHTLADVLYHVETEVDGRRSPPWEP
MLL1 complex, sequence (Q03164 3745-3969): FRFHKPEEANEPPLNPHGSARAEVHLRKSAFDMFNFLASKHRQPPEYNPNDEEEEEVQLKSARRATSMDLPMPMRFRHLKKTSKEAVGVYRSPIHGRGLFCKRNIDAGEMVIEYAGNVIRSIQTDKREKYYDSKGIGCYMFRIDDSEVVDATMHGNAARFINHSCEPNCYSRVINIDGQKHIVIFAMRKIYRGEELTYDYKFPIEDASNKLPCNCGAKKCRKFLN
MLL1 complex, sequence (Q15291 whole entry, further chain): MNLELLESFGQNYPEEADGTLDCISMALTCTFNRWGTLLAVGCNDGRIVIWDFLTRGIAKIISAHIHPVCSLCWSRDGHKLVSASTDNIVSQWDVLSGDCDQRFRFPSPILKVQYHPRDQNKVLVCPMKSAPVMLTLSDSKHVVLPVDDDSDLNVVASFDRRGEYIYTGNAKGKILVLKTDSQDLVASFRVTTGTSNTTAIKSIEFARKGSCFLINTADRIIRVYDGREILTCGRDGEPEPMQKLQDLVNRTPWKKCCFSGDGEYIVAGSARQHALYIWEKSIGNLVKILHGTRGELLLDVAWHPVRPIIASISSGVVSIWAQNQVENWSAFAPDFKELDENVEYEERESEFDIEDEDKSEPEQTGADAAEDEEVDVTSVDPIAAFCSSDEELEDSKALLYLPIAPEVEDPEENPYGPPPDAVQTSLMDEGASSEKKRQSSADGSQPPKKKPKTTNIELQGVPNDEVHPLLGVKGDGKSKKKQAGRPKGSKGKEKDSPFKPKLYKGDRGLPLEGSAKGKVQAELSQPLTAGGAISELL
Procedure, shortened: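 Triplicate, 1 h at room temperature. Quenched with 7.5 M guanidine HCl; tritium read by Flashplate SPA. Normalised to no-compound and no-enzyme wells. IC50 from 100 nM–100 μM; Ki = IC50/2.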

EHMT1/GLP = target: T2, EHMT1/GLP (Homo sapiens, UniProt Q9H9B1); experiment: HMT selectivity assay; format: biochemical
T2 sequence (Q9H9B1 1-1298): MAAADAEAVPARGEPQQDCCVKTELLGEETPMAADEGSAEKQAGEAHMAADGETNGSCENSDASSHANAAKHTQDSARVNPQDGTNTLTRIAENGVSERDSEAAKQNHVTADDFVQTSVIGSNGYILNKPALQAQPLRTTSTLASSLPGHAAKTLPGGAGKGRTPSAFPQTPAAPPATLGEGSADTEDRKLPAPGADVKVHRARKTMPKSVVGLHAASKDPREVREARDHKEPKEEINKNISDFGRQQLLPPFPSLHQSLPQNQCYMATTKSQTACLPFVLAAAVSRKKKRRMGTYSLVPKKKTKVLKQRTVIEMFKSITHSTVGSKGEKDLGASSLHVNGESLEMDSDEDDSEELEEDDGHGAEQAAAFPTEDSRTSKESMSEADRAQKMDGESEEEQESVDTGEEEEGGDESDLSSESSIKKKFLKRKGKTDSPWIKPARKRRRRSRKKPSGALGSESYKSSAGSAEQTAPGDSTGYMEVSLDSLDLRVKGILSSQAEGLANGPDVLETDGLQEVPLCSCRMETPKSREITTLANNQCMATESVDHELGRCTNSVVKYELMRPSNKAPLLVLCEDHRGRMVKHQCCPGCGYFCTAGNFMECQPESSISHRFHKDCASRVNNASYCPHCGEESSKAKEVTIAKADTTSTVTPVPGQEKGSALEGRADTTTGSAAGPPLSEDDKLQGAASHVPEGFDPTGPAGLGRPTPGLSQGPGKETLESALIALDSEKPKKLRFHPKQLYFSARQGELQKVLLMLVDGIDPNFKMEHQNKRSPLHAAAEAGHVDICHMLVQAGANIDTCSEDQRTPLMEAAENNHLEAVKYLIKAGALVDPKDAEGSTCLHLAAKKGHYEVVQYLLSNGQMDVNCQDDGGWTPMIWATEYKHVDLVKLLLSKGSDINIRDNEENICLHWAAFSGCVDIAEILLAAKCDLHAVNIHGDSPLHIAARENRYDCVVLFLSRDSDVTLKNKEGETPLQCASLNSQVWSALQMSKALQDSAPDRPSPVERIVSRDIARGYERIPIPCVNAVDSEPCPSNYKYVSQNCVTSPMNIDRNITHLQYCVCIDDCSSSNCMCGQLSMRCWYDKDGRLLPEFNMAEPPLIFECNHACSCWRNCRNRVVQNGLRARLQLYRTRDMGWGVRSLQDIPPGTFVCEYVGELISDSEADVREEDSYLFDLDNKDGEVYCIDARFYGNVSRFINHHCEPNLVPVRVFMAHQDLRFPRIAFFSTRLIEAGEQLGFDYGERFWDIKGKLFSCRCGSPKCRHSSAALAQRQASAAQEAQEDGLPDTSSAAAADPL
Procedure, shortened: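 Stopped with 7.5 M guanidine HCl, then Flashplate CPM. No compound = 100%, no enzyme = 0%. IC50 from 100 nM–100 μM; Ki = IC50/2.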

EHMT2/G9a = target: T3, EHMT2/G9a (Homo sapiens, UniProt Q96KQ7); experiment: HMT selectivity assay; format: biochemical
T3 sequence (Q96KQ7 1-1210): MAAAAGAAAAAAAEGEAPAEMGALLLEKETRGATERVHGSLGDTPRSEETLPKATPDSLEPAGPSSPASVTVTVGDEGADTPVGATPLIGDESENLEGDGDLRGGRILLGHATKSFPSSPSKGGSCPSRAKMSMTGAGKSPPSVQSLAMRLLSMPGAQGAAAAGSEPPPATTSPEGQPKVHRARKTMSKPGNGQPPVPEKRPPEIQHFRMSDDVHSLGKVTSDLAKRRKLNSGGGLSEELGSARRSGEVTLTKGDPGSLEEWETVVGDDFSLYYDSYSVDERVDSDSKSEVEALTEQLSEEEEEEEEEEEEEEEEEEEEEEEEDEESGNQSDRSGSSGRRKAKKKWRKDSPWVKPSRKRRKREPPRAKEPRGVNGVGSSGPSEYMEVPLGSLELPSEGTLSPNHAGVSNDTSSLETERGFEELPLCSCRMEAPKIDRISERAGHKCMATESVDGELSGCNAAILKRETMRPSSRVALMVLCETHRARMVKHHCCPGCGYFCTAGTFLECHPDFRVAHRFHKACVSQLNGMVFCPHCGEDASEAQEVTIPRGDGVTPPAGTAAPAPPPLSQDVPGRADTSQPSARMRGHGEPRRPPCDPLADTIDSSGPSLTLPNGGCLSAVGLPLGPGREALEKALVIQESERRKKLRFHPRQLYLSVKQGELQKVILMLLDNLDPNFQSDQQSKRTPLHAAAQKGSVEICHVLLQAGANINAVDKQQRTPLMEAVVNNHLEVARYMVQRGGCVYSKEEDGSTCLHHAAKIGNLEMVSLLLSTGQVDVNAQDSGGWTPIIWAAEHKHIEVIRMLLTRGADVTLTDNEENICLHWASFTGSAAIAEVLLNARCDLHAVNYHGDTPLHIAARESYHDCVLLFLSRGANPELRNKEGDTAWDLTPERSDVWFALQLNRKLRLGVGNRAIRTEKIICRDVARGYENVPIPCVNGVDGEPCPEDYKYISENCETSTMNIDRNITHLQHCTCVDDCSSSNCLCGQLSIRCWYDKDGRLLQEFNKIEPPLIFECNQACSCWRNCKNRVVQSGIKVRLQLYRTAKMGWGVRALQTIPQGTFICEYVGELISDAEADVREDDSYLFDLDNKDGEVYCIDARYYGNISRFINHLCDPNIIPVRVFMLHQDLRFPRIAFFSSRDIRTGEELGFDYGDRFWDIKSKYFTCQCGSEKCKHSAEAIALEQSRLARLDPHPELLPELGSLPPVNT
Procedure, shortened: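 Triplicate reactions, 1 h, room temperature. Guanidine HCl stop; Flashplate SPA counts. Activity relative to no-compound (100%) and no-enzyme (0%). IC50 over 100 nM–100 μM; Ki = IC50/2.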

PRMT3 = PRMT3 (Homo sapiens, UniProt O60678); experiment: HMT selectivity assay; format: biochemical
SETD7 = target: T4, SETD7 (Homo sapiens, UniProt Q8WTS6); experiment: HMT selectivity assay; format: biochemical
T4 sequence (Q8WTS6 1-366): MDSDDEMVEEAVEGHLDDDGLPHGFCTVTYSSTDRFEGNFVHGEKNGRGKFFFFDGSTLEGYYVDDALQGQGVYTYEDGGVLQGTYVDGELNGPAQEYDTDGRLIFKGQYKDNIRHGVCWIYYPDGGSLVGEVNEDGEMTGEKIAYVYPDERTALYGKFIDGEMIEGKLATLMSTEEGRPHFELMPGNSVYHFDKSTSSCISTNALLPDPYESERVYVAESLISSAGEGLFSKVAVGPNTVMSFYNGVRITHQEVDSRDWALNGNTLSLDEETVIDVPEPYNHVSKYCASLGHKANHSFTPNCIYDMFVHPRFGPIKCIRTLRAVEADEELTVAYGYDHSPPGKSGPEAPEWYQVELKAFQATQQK
Procedure, shortened: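 Triplicate, room temperature, 1 h. Stopped with 7.5 M guanidine HCl; Flashplate CPM. Normalised to no-compound and no-enzyme controls. IC50 from 100 nM–100 μM; Ki = IC50/2.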

SETD8 = target: T5, SETD8 (Homo sapiens, UniProt Q9NQR1); experiment: HMT selectivity assay; format: biochemical
T5 sequence (Q9NQR1 1-393): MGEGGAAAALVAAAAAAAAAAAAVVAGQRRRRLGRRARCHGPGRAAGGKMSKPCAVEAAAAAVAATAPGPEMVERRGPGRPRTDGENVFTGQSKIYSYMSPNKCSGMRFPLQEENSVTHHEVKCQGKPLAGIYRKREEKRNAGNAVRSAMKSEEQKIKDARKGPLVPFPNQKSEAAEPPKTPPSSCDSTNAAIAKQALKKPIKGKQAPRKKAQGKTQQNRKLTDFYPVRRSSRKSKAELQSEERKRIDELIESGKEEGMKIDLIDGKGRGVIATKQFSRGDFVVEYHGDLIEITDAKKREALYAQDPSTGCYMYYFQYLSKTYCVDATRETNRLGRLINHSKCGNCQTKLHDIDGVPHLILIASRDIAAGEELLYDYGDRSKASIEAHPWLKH
Procedure, shortened: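 Triplicate, 1 h at room temperature. Guanidine HCl stop; Flashplate SPA CPM. No compound = 100%, no enzyme = 0%. IC50 over 100 nM–100 μM; Ki = IC50/2.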

binding to the haspin catalytic domain by differential scanning fluorimetry (haspin catalytic domain): no binding | pIC50 (PRMT5-MEP50): 5.70 | times less active against PRMT5 than DOT1L (PRMT5-MEP50; IC50 ratio versus DOT1L): about 25 | activity against EZH2 (present in the PRC2 complex) (EZH2 (PRC2 complex)): inactive | Ki (EZH2 (PRC2 complex); PRC2, compound 100 nM to 100 μM, SAM = Km): No inhibition | activity against SUV39H2 (SUV39H2): inactive | Ki (SUV39H2; SUV39H2, compound 100 nM to 100 μM, SAM = Km): No inhibition | activity against MLL (MLL1 complex): inactive | Ki (MLL1 complex; MLL, compound 100 nM to 100 μM, SAM = Km): No inhibition | activity against EHMT1/GLP (EHMT1/GLP): inactive | Ki (EHMT1/GLP; EHMT1, compound 100 nM to 100 μM, SAM = Km): No inhibition | activity against EHMT2/G9a (EHMT2/G9a): inactive | Ki (EHMT2/G9a; G9a, compound 100 nM to 100 μM, SAM = Km): No inhibition | pIC50 (PRMT3): 5.70 | times less active against PRMT3 than DOT1L (PRMT3; IC50 ratio versus DOT1L): about 25 | activity against SETD7 (SETD7): inactive | Ki (SETD7; SETD7, compound 100 nM to 100 μM, SAM = Km): No inhibition | activity against SETD8 (SETD8): inactive | Ki (SETD8; SETD8, compound 100 nM to 100 μM, SAM = Km): No inhibition
SMILES: Nc1ncnc2c1c(Br)cn2[C@@H]1O[C@H](CSCC[C@H](N)C(=O)O)[C@@H](O)[C@H]1O [BrSAH, N7-Bromo-deaza-S-adenosyl-L-homocysteine]
